HCT116 bCat-KO: primary screen for growth suppressors in beta-catenin knockout HCT116 cells (colon tumor, human) | 1.5% of 140,000 active | HCT116 beta-catenin knockout viability, CellTiter-Glo, 60 h; hits give low values | viability, % at 10 µM;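 active means viability at or under a set limit, the compound median less 4 SD, cut at about 6% in these data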
Fibroblast inh: antiproliferative effect on LL 47 fibroblasts – human, LL 47 cells, CellTiter-Glo luminescence, primary screen | LL 47 human lung fibroblast viability, ATP luminescence; hits give low values | viability, % at 10 µM | 1.1% of 85,000 active;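 active means viability at or below 50% in the single dose screen; inactive means viability above 50%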;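 further: compound exposure lasted 72 h before the ATP readout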
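Signal: luminescent ATP detection, CellTiter-Glo; assay system: LL 47 human lung fibroblasts; input: 1,150 cells/well; incubation: overnight cell rest, 72 h compound treatment at 37 °C; measure: % viability versus median cells-only luminescence; medium: IMEM growth medium with 15% fetal bovine serum; dosing: compound addition at 0.1% DMSO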
HUVEC inhibit: inhibitors of HUVEC proliferation, primary screen, cell-based, 384-well; CellTiter-Glo luminescence, 72 h; hits give low values; viability, % at 10 µM (by protocol); 1.1% of 86,000 active;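 active means viability at or below 30%; inactive means viability above 30%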
PTEN del growth: growth suppression of PTEN-null HCT116, primary screen, cell-based, CellTiter-Glo | HCT116 PTEN-null viability, 60 h; hits give low values | viability, % at 10 µM | 1.2% of 140,000 active | AID 827, 2007;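 active means viability at or below a set limit, 4 SD under the median of all tested compounds, cut at about 3.7% in these data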;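 further: PTEN knockout HCT116 line with beta catenin targeted HCT116 as companion control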
H69AR growth 86K: proliferation blockers of H69AR lung cancer cells, primary screen, cell-based, human, 86K library; H69AR lung tumor viability, ATP luminescence, 72 h; hits give low values; viability, % at 10 µM; 6% of 85,000 active;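 active means viability at or below 40%; inactive means viability above 40%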;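 further: multidrug resistant small cell line overexpressing MRP-1 efflux transporter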
Of the large screens only hits and unclear results are named; the others gave an inactive call. Shown is part of a subset that was picked to be rich in hits.

N#CCSc1nc2cc(C(=O)N3CCC(C(N)=O)CC3)ccc2c2nc3ccccc3n12	HCT116 bCat-KO 5.0
COCCNC(=O)c1cc2c(-c3ccc(Cl)cc3)nn(C)c2s1	none
COc1ccc(C2CC(=O)c3cnc(NC(=O)c4ccccc4)nc3C2)c(OC)c1 (stereo not drawn)	H69AR growth 86K 27
C/C(=N\NC(=S)Nc1ccc(F)cc1)C1CC1	none
CCC(c1nnnn1C1CCCC1)N(Cc1cccs1)Cc1cc2cc(C)ccc2[nH]c1=O (stereo not drawn)	HCT116 bCat-KO 4.0, PTEN del growth 3.0, H69AR growth 86K 4.2
COCCCn1nnnc1SCC(=O)N1CCCC1	none
CCOC(=O)c1ccc(NC(=O)CCc2nc(-c3ccccc3Cl)no2)cc1	H69AR growth 86K 29
Cc1ccc(Cn2ccc(=O)c(OCc3c(Cl)cccc3Cl)c2C)cc1	H69AR growth 86K 25
C=C(C)c1ccc(C(C)(C)NC(=O)N2CCN(C)CC2)cc1	none
Cc1cccc(-c2nc(CN3CCCC(C(=O)NC4CCCC4)C3)c(C)o2)c1 (stereo not drawn)	none
Cc1ccccc1N1C(=O)c2ccccc2N2C(=O)c3ccccc3C12 (stereo not drawn)	none
CC(=O)Nc1ccc(S(=O)(=O)NCc2ccc(C(=O)NCCN3CCCCCC3)cc2)cc1	none
O=c1c2cccnc2[nH]c(=S)n1CCC1=CCCCC1	H69AR growth 86K 38
Cc1c(N=Cc2ccc(Br)s2)cccc1[N+](=O)[O-]	none (no result: Fibroblast inh, HUVEC inhibit, H69AR growth 86K)
COCCNC(=O)c1cc(-c2ccccc2OC)on1	H69AR growth 86K 36.3
Cc1ccc2nc(/C(C#N)=C\c3ccc(N4CCOCC4)o3)[nH]c2c1	H69AR growth 86K 5.5
Cc1ccc(C)c(N2CCN(C(=O)Cc3cn(C)c4ccccc34)CC2)c1	none
Cc1cc(C(=O)CSc2n[nH]c(N)n2)c(C)n1-c1ccccc1	none (no result: Fibroblast inh, HUVEC inhibit, H69AR growth 86K)
COc1ccc2c(c1)c(C(=O)CNc1nc(C)cs1)c(C)n2C	none
CC(=O)N(c1ccc(Cl)cc1)c1c[nH]c2ccccc12	none
COc1ccc(Cn2c(O)c(C=Nc3ccc(C)cc3)c3ccccc3c2=O)cc1	none (no result: Fibroblast inh, HUVEC inhibit, H69AR growth 86K)
O=C(NCc1ccc(Cl)cc1)c1cccnc1	none
CCC(NC(=O)N(Cc1ccccc1)Cc1ccc2c(c1)OCO2)(C(F)(F)F)C(F)(F)F	H69AR growth 86K 37
CCCCc1cc(=O)oc2cc(OCC(=O)N3CCc4ccccc43)ccc12	H69AR growth 86K 28.8
COc1cccc(C2=CC(c3ccc(N(C)C)cc3)n3nnnc3N2)c1 (stereo not drawn)	H69AR growth 86K 15
Cc1cccn2cc(CNC(=O)c3ccco3)nc12	none
CC(=O)Nc1nonc1C(=O)N1CCC(C)CC1	none
CC(=O)Nc1ccc(C(=O)CSc2ncn(-c3ccccc3)n2)cc1	none
COc1ccc(NC(=O)Nc2cccc([N+](=O)[O-])c2)cc1Cl	HCT116 bCat-KO 5.0 (no result: Fibroblast inh, HUVEC inhibit, H69AR growth 86K)
COc1ccc(/C=C2\CN(Cc3ccccc3)C/C(=C\c3ccc(OC)cc3OC)C2=O)c(OC)c1	HCT116 bCat-KO 4.8, PTEN del growth 2.7 (no result: Fibroblast inh, HUVEC inhibit, H69AR growth 86K)
CCOc1ccc(C(=O)N(Cc2ccc(OC)cc2)Cc2cc3cc(OC)ccc3[nH]c2=O)cc1	H69AR growth 86K 19.3
COc1ccc(C(C)(C)C)cc1NC(=O)Nc1ccc2c(c1)OCO2	H69AR growth 86K 22
Cc1ccc(-c2nnc(-c3ccc(NC(=O)Cc4cccs4)cc3)o2)cc1	HCT116 bCat-KO 1.2, PTEN del growth 1.4 (no result: Fibroblast inh, HUVEC inhibit, H69AR growth 86K)
Cc1nnc(SCc2ccccc2)nc1/C=C/NOCc1ccc(Cl)cc1Cl	H69AR growth 86K 2.3
COc1ccc(C(=O)Nc2ccc(-c3ccc(C)o3)cc2)cc1S(=O)(=O)N1CCOCC1	HCT116 bCat-KO 5.7, H69AR growth 86K 22
COc1ccc(S(=O)(=O)Nc2ccccc2C)cc1	H69AR growth 86K 13
Cc1cc(C)nc(Nc2n[nH]c(COc3cccc4ccccc34)n2)n1	H69AR growth 86K 38
CC(C)(C)C(=O)/C(C#N)=c1\s/c(=C\c2ccncc2)c(=O)n1CCCN1CCOCC1	HUVEC inhibit 1.8 (no result: HCT116 bCat-KO, Fibroblast inh, PTEN del growth)
Cc1ccc(-n2nnnc2Sc2ccc(S(=O)(=O)NCCN(C)C)cc2[N+](=O)[O-])cc1	HCT116 bCat-KO 1.7, PTEN del growth 1.6 (no result: Fibroblast inh, HUVEC inhibit, H69AR growth 86K)
COc1ccc(S(=O)(=O)Nc2nnc(C)s2)cc1	none (no result: Fibroblast inh, HUVEC inhibit, H69AR growth 86K)
Oc1cc2c(cc1CN1CCN(c3cccc(C(F)(F)F)c3)CC1)CCC2	none

Compound activity (PubChem)
